Legend:
[1] = Selectivity ratio of EC50 for rat NRK cells to EC50 for human MOLM13 cells; assay type: toxicity; conditions: NRK cells versus MOLM13 cells, read-out: Ratio EC50
[2] = biological target: G protein-coupled receptor kinase 4 (Homo sapiens) (UniProt P32298); assay: Inhibition of biotinylated ligand binding to wild-type human full length GRK4 (M1 to C578 residues) expressed in bacterial expression system at 50 nM measured after 1 hr by kinomescan assay relative to control
Outline: (§1)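 Kinase-tagged T7 phage was grown in an E. coli BL21-derived host at 32 °C until lysis, and the lysate was clarified. Kinase was bound to streptavidin beads carrying a biotinylated ligand, with test compound at 50 nM (final DMSO), in binding buffer for 1 h at rt. Bound kinase was eluted and quantified by qPCR. Result is POC relative to the DMSO (100%) and control-compound (0%) references.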

[3] = biological target: Phosphatidylinositol 4-phosphate 5-kinase type-1 alpha (Homo sapiens) (UniProt Q99755); assay: Inhibition of biotinylated ligand binding to wild-type human full length PIP5K1A (M1 to H562 residues) expressed in bacterial expression system at 50 nM measured after 1 hr by kinomescan assay relative to control; outline: as §1
[4] = biological target: 1-phosphatidylinositol 3-phosphate 5-kinase (Homo sapiens) (UniProt Q9Y2I7); assay: Inhibition of biotinylated ligand binding to wild-type human partial length PIKFYVE (F1512 to C2098 residues) expressed in mammalian expression system at 50 nM measured after 1 hr by kinomescan assay relative to control
[5] = biological target: BMP-2-inducible protein kinase (Homo sapiens) (UniProt Q9NSY1); assay: Inhibition of biotinylated ligand binding to wild-type human partial length BIKE (S34 to N329 residues) expressed in bacterial expression system at 50 nM measured after 1 hr by kinomescan assay relative to control; outline: as §1
[6] = biological target: Phosphatidylinositol 5-phosphate 4-kinase type-2 beta (Homo sapiens) (UniProt P78356); assay: Inhibition of biotinylated ligand binding to wild-type human full length PIP5K2B (M1 to T416 residues) expressed in bacterial expression system at 50 nM measured after 1 hr by kinomescan assay relative to control; outline: as §1
Chain of Phosphatidylinositol 5-phosphate 4-kinase type-2 beta (Homo sapiens) (P78356 whole entry, the tested form may be a part): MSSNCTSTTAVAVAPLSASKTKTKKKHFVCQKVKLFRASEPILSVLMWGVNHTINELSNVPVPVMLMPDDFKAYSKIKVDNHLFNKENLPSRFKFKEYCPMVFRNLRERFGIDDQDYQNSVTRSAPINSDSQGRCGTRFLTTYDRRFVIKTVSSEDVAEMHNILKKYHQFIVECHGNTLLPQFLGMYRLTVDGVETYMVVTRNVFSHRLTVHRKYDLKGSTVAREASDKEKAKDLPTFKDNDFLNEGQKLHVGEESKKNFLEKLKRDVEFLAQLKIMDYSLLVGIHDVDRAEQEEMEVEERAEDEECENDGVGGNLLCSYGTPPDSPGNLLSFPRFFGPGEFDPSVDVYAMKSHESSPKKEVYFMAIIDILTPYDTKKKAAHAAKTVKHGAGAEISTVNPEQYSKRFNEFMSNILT

[7] = biological target: T1, Cyclin-dependent kinase 8 (Homo sapiens, UniProt P49336); assay: Inhibition of biotinylated ligand binding to wild-type human partial length CDK8 (M1 to T360 residues) expressed in Escherichia coli BL21 measured after 1 hr by kinomescan assay
T1 sequence (P49336 whole entry, the tested form may be a part): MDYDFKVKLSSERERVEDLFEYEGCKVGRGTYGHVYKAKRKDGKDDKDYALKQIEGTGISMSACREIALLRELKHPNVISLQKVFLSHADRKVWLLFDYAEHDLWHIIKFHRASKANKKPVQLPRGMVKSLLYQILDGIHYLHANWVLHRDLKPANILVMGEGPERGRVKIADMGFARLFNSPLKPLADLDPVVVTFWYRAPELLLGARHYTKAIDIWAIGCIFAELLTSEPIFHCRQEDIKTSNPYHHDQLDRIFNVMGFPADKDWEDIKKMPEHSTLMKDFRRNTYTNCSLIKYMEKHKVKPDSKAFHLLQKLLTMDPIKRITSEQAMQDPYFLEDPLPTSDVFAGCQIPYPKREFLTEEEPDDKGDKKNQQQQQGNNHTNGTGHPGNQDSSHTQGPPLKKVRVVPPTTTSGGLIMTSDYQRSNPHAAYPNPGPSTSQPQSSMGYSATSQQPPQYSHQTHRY

[8] = biological target: Non-receptor tyrosine-protein kinase TNK1 (Homo sapiens) (UniProt Q13470); assay: Inhibition of biotinylated ligand binding to wild-type human full length TNK1 (M1 to P661 residues) expressed in bacterial expression system at 50 nM measured after 1 hr by kinomescan assay relative to control; outline: as §1
[9] = biological target: Serine/threonine-protein kinase MAK (Homo sapiens) (UniProt P20794); assay: Inhibition of biotinylated ligand binding to wild-type human partial length MAK (M1 to P314 residues) expressed in bacterial expression system at 50 nM measured after 1 hr by kinomescan assay relative to control
Chain of Serine/threonine-protein kinase MAK (Homo sapiens) (P20794 whole entry, the tested form may be a part): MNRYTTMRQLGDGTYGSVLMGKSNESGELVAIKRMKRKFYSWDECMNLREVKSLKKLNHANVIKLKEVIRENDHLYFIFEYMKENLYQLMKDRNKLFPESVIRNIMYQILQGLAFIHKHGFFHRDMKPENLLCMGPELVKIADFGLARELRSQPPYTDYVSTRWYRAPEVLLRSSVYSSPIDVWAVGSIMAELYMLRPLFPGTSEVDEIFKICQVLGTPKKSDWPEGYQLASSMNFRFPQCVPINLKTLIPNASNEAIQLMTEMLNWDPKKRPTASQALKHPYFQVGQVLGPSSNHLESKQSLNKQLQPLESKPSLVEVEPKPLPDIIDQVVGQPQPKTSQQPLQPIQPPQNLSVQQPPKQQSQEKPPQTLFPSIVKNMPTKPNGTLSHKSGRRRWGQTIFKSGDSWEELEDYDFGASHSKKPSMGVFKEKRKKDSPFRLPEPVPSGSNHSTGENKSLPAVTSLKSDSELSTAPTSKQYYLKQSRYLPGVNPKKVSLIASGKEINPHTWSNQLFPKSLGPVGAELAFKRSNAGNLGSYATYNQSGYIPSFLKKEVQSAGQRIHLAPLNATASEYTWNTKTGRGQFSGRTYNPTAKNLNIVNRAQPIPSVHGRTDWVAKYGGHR

OCI-AML-3 = assay: cells; conditions: Homo sapiens, OCI-AML-3, 48 h
[10] = biological target: cGMP-dependent protein kinase 1 (Homo sapiens) (UniProt Q13976); assay: Inhibition of biotinylated ligand binding to wild-type human partial length PRKG1 (L339 to F686 residues) expressed in bacterial expression system at 50 nM measured after 1 hr by kinomescan assay relative to control; outline: as §1
Chain of cGMP-dependent protein kinase 1 (Homo sapiens) (Q13976 whole entry, the tested form may be a part): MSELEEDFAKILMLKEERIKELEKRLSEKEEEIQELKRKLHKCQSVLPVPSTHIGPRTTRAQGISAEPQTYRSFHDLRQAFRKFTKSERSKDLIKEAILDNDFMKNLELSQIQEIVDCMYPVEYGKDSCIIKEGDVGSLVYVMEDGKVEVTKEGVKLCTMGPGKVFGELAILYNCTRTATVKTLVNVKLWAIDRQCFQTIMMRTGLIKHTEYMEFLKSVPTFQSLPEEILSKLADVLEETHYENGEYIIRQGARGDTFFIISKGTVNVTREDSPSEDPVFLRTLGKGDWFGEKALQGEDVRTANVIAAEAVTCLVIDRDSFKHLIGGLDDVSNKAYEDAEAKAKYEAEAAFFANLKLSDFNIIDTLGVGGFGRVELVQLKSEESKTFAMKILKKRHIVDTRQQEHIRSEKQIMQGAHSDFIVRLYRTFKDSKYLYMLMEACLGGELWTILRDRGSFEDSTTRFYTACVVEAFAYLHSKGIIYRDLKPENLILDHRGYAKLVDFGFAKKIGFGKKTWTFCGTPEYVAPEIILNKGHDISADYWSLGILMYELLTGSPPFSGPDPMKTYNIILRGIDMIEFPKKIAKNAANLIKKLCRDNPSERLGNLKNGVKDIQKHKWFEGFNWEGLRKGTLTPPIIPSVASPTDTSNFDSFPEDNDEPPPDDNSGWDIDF

[11] = biological target: Activin receptor type-1 (Homo sapiens) (UniProt Q04771); assay: Inhibition of biotinylated ligand binding to wild-type human ACVR1 (C188 to C509 residues) expressed in bacterial expression system at 50 nM measured after 1 hr by kinomescan assay relative to control; outline: as §1
H9c2 = assay: cells; conditions: Rattus norvegicus, H9c2, 48 h
[12] = biological target: T1, Cyclin-dependent kinase 8; assay: Inhibition of biotinylated ligand binding to wild-type human partial length CDK8 (M1 to T360 residues) expressed in Escherichia coli BL21 at 50 nM measured after 1 hr by kinomescan assay relative to control
Outline: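 T7 phage-tagged kinase lysates from E. coli BL21 were mixed with streptavidin beads carrying biotinylated ligand and 50 nM compound. Incubated 1 h at room temperature with shaking, washed, then eluted 30 min with 0.5 μM non-biotinylated ligand. Kinase was quantified by qPCR. POC = (test − positive)/(DMSO − positive) ×100, with a control compound as positive.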

[13] = biological target: Serine/threonine-protein kinase RIO2 (Homo sapiens) (UniProt Q9BVS4); assay: Inhibition of biotinylated ligand binding to wild-type human partial length RIOK2 (M1 to D313 residues) expressed in mammalian expression system at 50 nM measured after 1 hr by kinomescan assay relative to control
Outline: (§2)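 Competition binding: kinase was bound to streptavidin beads carrying a biotinylated ligand, with test compound at 50 nM, in 20% SeaBlock, 0.17x PBS, 0.05% Tween 20 and 6 mM DTT for 1 h at rt with shaking. After washing, kinase was eluted with 0.5 μM free ligand and quantified by qPCR. Result is POC relative to the DMSO (100%) and control-compound (0%) references.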

[14] = biological target: Rho-associated protein kinase 1 (Homo sapiens) (UniProt Q13464); assay: Inhibition of biotinylated ligand binding to wild-type human partial length ROCK1 (M1 to R415 residues) expressed in mammalian expression system at 50 nM measured after 1 hr by kinomescan assay relative to control; outline: as §2
[15] = biological target: Serine/threonine-protein kinase 32A (Homo sapiens) (UniProt Q8WU08); assay: Inhibition of biotinylated ligand binding to wild-type human full length YANK1 (M1 to L396 residues) expressed in mammalian expression system at 50 nM measured after 1 hr by kinomescan assay relative to control; outline: as §2
[16] = biological target: Vascular endothelial growth factor receptor 3 (Homo sapiens) (UniProt P35916); assay: Inhibition of biotinylated ligand binding to wild-type human partial length FLT4 (E821 to E1196 residues) expressed in bacterial expression system at 50 nM measured after 1 hr by kinomescan assay relative to control; outline: as §1
Chain of Vascular endothelial growth factor receptor 3 (Homo sapiens) (P35916 whole entry, the tested form may be a part): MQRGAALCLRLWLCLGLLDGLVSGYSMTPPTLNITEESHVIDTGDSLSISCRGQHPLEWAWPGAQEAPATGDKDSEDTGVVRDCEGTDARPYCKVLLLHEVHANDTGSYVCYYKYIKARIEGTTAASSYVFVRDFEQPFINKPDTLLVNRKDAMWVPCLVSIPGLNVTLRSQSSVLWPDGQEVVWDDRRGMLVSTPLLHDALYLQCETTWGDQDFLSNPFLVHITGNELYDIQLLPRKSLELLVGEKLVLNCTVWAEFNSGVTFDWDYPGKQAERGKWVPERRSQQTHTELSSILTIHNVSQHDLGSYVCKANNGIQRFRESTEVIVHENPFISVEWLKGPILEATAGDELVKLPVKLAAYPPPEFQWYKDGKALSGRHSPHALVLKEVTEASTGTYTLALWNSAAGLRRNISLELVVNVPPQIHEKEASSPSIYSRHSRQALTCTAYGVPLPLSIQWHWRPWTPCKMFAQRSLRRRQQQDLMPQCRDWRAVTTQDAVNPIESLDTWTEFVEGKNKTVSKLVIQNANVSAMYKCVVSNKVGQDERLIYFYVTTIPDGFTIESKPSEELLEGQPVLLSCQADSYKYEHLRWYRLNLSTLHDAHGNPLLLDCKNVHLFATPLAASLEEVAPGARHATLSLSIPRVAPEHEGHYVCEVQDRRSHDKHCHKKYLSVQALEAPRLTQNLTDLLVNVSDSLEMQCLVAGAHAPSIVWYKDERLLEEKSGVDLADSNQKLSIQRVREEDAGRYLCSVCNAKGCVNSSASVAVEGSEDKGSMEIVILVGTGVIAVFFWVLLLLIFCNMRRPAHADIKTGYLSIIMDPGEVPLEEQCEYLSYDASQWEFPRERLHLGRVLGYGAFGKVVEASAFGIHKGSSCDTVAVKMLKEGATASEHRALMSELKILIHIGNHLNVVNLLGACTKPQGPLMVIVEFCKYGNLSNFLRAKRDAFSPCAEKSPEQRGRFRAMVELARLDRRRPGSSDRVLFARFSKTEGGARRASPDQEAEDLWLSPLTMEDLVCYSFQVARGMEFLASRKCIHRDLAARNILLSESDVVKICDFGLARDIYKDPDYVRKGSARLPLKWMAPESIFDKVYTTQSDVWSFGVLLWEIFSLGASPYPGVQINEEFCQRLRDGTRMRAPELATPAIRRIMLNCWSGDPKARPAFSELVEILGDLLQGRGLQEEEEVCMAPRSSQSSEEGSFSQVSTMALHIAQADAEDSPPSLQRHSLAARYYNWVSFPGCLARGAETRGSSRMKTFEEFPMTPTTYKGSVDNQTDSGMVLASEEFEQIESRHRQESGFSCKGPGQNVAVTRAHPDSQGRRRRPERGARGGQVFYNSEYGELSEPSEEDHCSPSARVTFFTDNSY

[17] = biological target: cAMP-dependent protein kinase catalytic subunit beta (Homo sapiens) (UniProt P22694); assay: Inhibition of biotinylated ligand binding to wild-type human full length PKAC-beta (M1 to F351 residues) expressed in bacterial expression system at 50 nM measured after 1 hr by kinomescan assay relative to control
[18] = biological target: Serine/threonine-protein kinase pim-2 (Homo sapiens) (UniProt Q9P1W9); assay: Inhibition of biotinylated ligand binding to wild-type human partial length PIM2 (M1 to E291 residues) expressed in bacterial expression system at 50 nM measured after 1 hr by kinomescan assay relative to control
[19] = biological target: Rho-associated protein kinase 2 (Homo sapiens) (UniProt O75116); assay: Inhibition of biotinylated ligand binding to wild-type human partial length ROCK2 (M1 to T431 residues) expressed in mammalian expression system at 50 nM measured after 1 hr by kinomescan assay relative to control; outline: as §2
Chain of Rho-associated protein kinase 2 (Homo sapiens) (O75116 whole entry, looked up, the tested form may be a part): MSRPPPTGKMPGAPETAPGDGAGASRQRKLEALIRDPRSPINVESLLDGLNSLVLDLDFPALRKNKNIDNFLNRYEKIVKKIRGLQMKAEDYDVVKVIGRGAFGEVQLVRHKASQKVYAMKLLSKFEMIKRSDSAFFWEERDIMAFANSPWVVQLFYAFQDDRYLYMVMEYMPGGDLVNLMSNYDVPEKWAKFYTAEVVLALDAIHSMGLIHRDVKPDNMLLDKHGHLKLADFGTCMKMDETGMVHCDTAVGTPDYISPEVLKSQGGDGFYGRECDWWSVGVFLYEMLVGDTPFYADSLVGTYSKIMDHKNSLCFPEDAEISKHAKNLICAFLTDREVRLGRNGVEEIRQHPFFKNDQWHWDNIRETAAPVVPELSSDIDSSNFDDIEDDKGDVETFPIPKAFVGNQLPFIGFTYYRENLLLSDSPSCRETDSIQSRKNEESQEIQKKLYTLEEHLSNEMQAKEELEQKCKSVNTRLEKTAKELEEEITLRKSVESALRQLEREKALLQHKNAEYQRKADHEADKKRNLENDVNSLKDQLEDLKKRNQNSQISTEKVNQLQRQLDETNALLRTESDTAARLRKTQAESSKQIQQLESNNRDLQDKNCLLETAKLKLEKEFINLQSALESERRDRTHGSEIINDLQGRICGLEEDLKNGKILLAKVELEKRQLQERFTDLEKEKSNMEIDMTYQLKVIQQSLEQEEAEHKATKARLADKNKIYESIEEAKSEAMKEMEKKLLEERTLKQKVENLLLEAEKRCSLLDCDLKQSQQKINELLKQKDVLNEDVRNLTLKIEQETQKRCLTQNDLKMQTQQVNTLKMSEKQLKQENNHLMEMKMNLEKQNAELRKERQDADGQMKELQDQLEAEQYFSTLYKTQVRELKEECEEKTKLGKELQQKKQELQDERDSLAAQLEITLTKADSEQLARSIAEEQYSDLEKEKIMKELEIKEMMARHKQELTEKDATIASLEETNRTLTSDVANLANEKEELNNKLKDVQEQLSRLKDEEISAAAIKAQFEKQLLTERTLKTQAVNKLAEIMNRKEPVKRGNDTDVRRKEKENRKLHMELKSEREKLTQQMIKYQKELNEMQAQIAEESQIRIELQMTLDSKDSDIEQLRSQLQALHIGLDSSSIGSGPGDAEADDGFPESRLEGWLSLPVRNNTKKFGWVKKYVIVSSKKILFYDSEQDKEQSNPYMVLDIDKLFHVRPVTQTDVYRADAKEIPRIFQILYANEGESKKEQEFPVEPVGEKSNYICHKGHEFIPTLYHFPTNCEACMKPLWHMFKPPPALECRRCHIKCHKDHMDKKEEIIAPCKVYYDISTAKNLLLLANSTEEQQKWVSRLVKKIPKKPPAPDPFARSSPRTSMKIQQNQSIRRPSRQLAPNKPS

[20] = biological target: Serine/threonine-protein kinase haspin (Homo sapiens) (UniProt Q8TF76); assay: Inhibition of biotinylated ligand binding to wild-type human partial length HASPIN (I452 to K798 residues) expressed in mammalian expression system at 50 nM measured after 1 hr by kinomescan assay relative to control

With `CN(C)[C@@H]1CC[C@@]2(C)[C@@H](CC[C@@H]3[C@@H]2CC[C@]2(C)C(c4cccc5cnccc45)=CC[C@@H]32)C1` the selectivity ratio [1] was 3 to 4, the inhibition [2] was > 80% and the inhibition [3] was > 80%. For the same compound, the inhibition [4] was > 80%, the inhibition [5] was > 80% and the inhibition [6] was > 80%. For the same compound, the Kd [7] was 0.0035 µM, the inhibition [8] was > 80% and the inhibition [9] was > 80%. The EC50 (OCI-AML-3) was 4.8 µM, the inhibition [10] was > 80% and the inhibition [11] was > 80%. The EC50 (H9c2) was 12.5 to 25 µM, the inhibition [12] was > 80% and the inhibition [13] was > 80%. For the same compound, the inhibition [14] was > 80%, the inhibition [15] was > 80% and the inhibition [16] was > 80%. For the same compound, the inhibition [17] was > 80%, the inhibition [18] was > 80% and the inhibition [19] was > 80%. For the same compound, the inhibition [20] was > 80%.
